Compound activity: PubChem, several laboratories
PfM18AAP inh: PfM18AAP enzyme inhibition; AID 1822; actives 1.2% (n = 290,000); recombinant PfM18AAP, H-Glu-NHMec fluorogenic cleavage; inhibition, % at 7.35 µM;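 active = inhibition above the campaign mean inhibition over all tested compounds plus 3 SD, cut at about 28% in these data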;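 note: 0% = plate median of test compound wells and 100% = 2 mM ZnCl2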
core dimer inh: blocks dimerization of HCV core protein; TR-FRET GST/Flag-core106 dimerization, 1536-well; actives 0.33% (n = 300,000); inhibition, % at 5 µM;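 active = inhibition above the mean of all tested compounds plus 3 SD, set per screening campaign, cut at about 45% in these data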
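System: GST/Flag-tagged HCV core106 proteins. Incubation: compound-protein-antibody incubation 4 h at 22.5 °C. Technique: HTRF with 340 nm excitation, 617/671 nm emission. Medium: KF-containing HEPES buffer, pH 7.45, DTT, CHAPS, BSA. Read-out: inhibition (%) from 671 over 617 nm ratio. Also added: Eu(K)-anti-GST 90 ng/mL plus XL665-anti-Flag 1 µg/mL.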
ZTA DNA inh: blocks Epstein-Barr virus ZTA, an EBNA-1 counter-screen. ZTA-DNA binding, fluorescence polarization. inhibition, % at 11 µM. actives 0.15% (n = 320,000). AID 2234; in the data active = inhibition above about 33%
EBNA-1 inh: blocks EBNA-1 binding to DNA. actives 0.34% (n = 300,000). EBNA-1 DNA binding, fluorescence polarization. inhibition, % at 14.8 µM; in the data active = inhibition above about 28%
HCV NS3 hel inh: inhibitors of Hepatitis C virus NS3 helicase; AID 1800; actives 0.56% (n = 290,000); NS3 helicase DNA unwinding, Cy5 molecular beacon fluorescence; inhibition, % at 10.9 µM;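 active = inhibition above the mean of all tested compounds plus 3 SD, set per campaign, cut at about 35% in these data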;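 note: 0% = DMSO wells and 100% = thioflavine S control wells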
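Assay system: hepatitis C virus NS3 helicase domain fragment enzyme. Also added: annealed dual-labelled DNA beacon duplex, ATP-started. Timing: 1 h reaction at 25 °C, ATP-initiated. Technique: Cy5 fluorescence at 0 and 60 min, beacon hairpin quenching. Evaluation: % inhibition of unwinding. Replication: one well per compound.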
ALR H2O2 inh: blocks human ALR sulfhydryl oxidase activity | actives 3.8% (n = 290,000) | P55789 | inhibition, % (no concentration beside the values) | purified ALR, DTT oxidation, H2O2 HRP-luminol luminescence;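 active = mean replicate inhibition above about 79%, with every replicate also reaching it, limit read from the data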
Target sequence (P55789 whole entry, looked up): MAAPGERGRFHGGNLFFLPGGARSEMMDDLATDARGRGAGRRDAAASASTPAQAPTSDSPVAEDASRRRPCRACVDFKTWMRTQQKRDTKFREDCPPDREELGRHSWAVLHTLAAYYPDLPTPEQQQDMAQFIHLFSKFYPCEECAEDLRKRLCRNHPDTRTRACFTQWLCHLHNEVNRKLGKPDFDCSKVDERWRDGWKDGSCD
* marks the source's active call; other numbers are inactive results; / = no result given. Only some compounds are listed: those with a hit (about 5.2% of all), similar ones and a draw of the others.

SMILES	PfM18AAP inh	core dimer inh	ZTA DNA inh	EBNA-1 inh	HCV NS3 hel inh	ALR H2O2 inh
O=c1cc(-c2ccccc2Cl)oc2c(NS(=O)(=O)c3cc(Cl)cc(Cl)c3O)ccc(O)c12	5	22	16	24	13	97*
CCCc1cc(=O)[nH]c(SC(C)C(=O)N2c3ccccc3CC2C)n1 (stereo not drawn)	/	/	-27	/	/	-2
CCOC(=O)/C(C(C)=O)=C1/OC(=O)c2ccccc21	1	2	-20	2	0	-1
O=C(c1cc(-c2ccc(O)cc2)on1)N1CCCC1	-7	-5	-12	11	-3	99*
CCOC(=O)c1sc(=S)n(C)c1C	-1	-2	-7	-6	-2	-8
CC(C)OCCCN1CC(=O)N2C(c3ccccc3)c3[nH]c4ccccc4c3C[C@H]2C1=O (stereo partly drawn)	0	-8	-4	-2	4	-12
COCCn1c(=S)[nH]c2sc3c(c2c1=O)CCC(C)C3 (stereo not drawn)	-1	-8	-8	-13	-2	32
COc1ccc(OC)c(C2Nc3ccccc3NC3=C2C(=O)CC(C)(C)C3)c1 (stereo not drawn)	-6	0	-4	13	-2	99*
CS(=O)(=O)N(CCC#N)Cc1ccc(/C=C2\C(=O)Nc3ccccc32)o1	12	-8	0	1	-11	-9
COc1ccc2[nH]c(C(=O)O)c(NS(=O)(=O)c3ccc(C)cc3C)c2c1	-9	0	-15	0	-7	98*
CCn1c(CNC(=O)Cc2ccc(OC)cc2)nnc1SCC(=O)c1ccc(Br)cc1	-3	3	-2	-11	1	-9
CC(C)(C)NC(=O)N1c2ccccc2Sc2ccccc21	-2	-1	-11	-23	-10	82*
O=C(NC1CC(=O)N(c2ccc3c(c2)OCCO3)C1)N1CCCCC1 (stereo not drawn)	/	-12	-19	6	/	5
COc1ccc(C(=O)N/N=C/c2ccc(OC)c(CSc3ccccn3)c2)cc1	3	7	-18	2	-6	99*
CC(C)N(c1nnc(N)s1)C(C)C	0	-5	4	-3	6	97*
O=C(CSC1=NC2(CCCCCC2)N=C1c1ccccc1)Nc1ccc2c(c1)OCCO2	-3	4	9	-3	-8	98*
O=C(OCC(=O)N1CCC(Cc2ccccc2)CC1)c1cccnc1Cl	/	/	/	/	/	-1
COc1cccc(CNn2cnnc2)c1O	4	1	-4	-11	0	85*
CCOc1cc([N+](=O)[O-])cc(/C=N/NC(=O)c2c(-c3ccccc3)noc2C)c1O	11	3	-3	0	6	-2
O=S(=O)(c1ccc(Oc2ncnc3scc(-c4ccccc4)c23)cc1)N1CCOCC1	1	50*	14	2	-2	-4
O=C(O)CSCC(=O)Nc1ccc(-c2nc3ccccc3s2)cc1	14	9	2	-8	14	99*
CCCCCn1c(SCC(=O)CC(=O)OCC)nc2cc(C(=O)N3CCC(C(N)=O)CC3)ccc2c1=O	6	0	-4	0	11	91*
COC(=O)C1=C(Nc2cc(Cl)cc(Cl)c2)CSC1	-5	0	2	-7	-12	99*
COC(=O)N/N=C/c1cn(CC(C)COc2ccccc2)c2ccccc12 (stereo not drawn)	-1	8	-8	-5	-3	-2
N#CC1(NC(=O)CSc2nc3ccccc3s2)CCCCC1	/	/	15	/	/	98*
CCCN(c1ccccc1F)S(=O)(=O)c1cc(-c2cc(C)no2)ccc1OC	-8	8	-6	5	-13	54
